Experimental data as given in ChEMBL document CHEMBL3758106, “Antitumor Activity of Americanin A Isolated from the Seeds of Phytolacca americana by Regulating the ATM/ATR Signaling Pathway and the Skp2-p27 Axis in Human Colon Cancer Cells” (J Nat Prod, 2015).
The source made the active and inactive calls. The rule behind the calls is not given here.

What was measured:
[1] = Upregulation of MDM2 expression in human HCT116 cells at 7.5 to 30 uM after 24 hrs by Western blot analysis; type: functional, cell-based; conditions: HCT-116
HCT-116 [2] = assay: Induction of cell cycle arrest in human HCT116 cells assessed as accumulation at G2/M phase at 30 uM after 24 hrs by propidium iodide staining-based flow cytometric analysis in presence of RNase A (reference value: 20.6%); type: functional
HCT-116 [3] = assay: Increase in Cul-1 expression in human HCT116 cells after 24 hrs by western blot analysis; type: functional, cell-based
Outline: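 HCT116 cells exposed 24 h in complete medium; lysed in RIPA buffer (pH 8.0), protein by BCA, equal loads run on 8–13% SDS-PAGE, PVDF transfer, blocked in 5% BSA/TBST, primary antibodies overnight at 4 °C, HRP secondaries 2 h RT, ECL detection; β-actin as loading control.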

HCT-116 [4] = assay: Induction of cell cycle arrest in human HCT116 cells assessed as accumulation at sub-G1 phase at 7.5 uM after 24 hrs by propidium iodide staining-based flow cytometric analysis in presence of RNase A (reference value: 1.5%); type: functional
Mus musculus [5] = assay: Upregulation of p21 in human HCT116 cells xenografted in nude mouse at 5 to 10 mg/kg, ip administered 3 times per week measured on day 41 by Western blot analysis; type: functional, organism-based; conditions: HCT-116
Outline: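 HCT116 xenografts in nude mice dosed ip at 5 or 10 mg/kg three times weekly to day 41. Portions of the excised frozen tumors were thawed on ice, homogenized in complete lysis buffer, protein quantified by Bradford, and p21, p27 and Skp2 assessed by Western blot with β-actin as internal control.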

HCT-116 [6] = assay: Induction of cell cycle arrest in human HCT116 cells assessed as accumulation at sub-G1 phase at 30 uM after 24 hrs by propidium iodide staining-based flow cytometric analysis in presence of RNase A (reference value: 1.5%); type: functional
HCT-116 [7] = assay: Induction of cell cycle arrest in human HCT116 cells assessed as accumulation at S phase at 15 uM after 48 hrs by propidium iodide staining-based flow cytometric analysis in presence of RNase A (reference value: 16.2%); type: functional
HCT-116 [8] = assay: Induction of cell cycle arrest in human HCT116 cells assessed as accumulation at S phase at 7.5 uM after 48 hrs by propidium iodide staining-based flow cytometric analysis in presence of RNase A (reference value: 16.2%); type: functional
HCT-116 [9] = assay: Induction of cell cycle arrest in human HCT116 cells assessed as accumulation at G2/M phase at 7.5 uM after 24 hrs by propidium iodide staining-based flow cytometric analysis in presence of RNase A (reference value: 20.6%); type: functional
HCT-116 [10] = assay: Induction of morphological change in human HCT116 cells assessed as loss of contact with surface of culture dish at 30 uM after 24 to 48 hrs by phase contrast microscopic analysis; type: functional, cell-based
Outline: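 HCT116 cells incubated with compound for 24 h, then viewed and photographed under phase-contrast microscopy; also examined at 48 h.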

RKO = assay: Antiproliferative activity against human RKO cells after 24 to 72 hrs by SRB assay; type: functional, cell-based
Outline: (§1)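 Cells grown in 96-well plates (RPMI 1640; MRC-5 in MEM, 10% FBS, antibiotics) with compound […]; fixed in 10% TCA 30 min at 4 °C, stained 0.4% SRB in 1% acetic acid 1 h, dye dissolved in 10 mM Tris pH 10.0, A515 read; viability as % of solvent control, IC50 by nonlinear regression; mean of three independent experiments.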

HCT-116 [11] = assay: Induction of apoptosis in human HCT116 cells assessed as viable cells at 30 uM after 48 hrs by annexin V-FITC/propidium iodide staining-based flow cytometric analysis in presence of NAC (reference value: 87.4%); type: functional; conditions: HCT-116, 48 h, read-out: Activity
HCT-116 [12] = assay: Induction of apoptosis in human HCT116 cells assessed as early apoptotic cells at 30 uM after 48 hrs by annexin V-FITC/propidium iodide staining-based flow cytometric analysis (reference value: 1.6%); type: functional
HCT-116 [13] = assay: Induction of cell cycle arrest in human HCT116 cells assessed as accumulation at sub-G1 phase at 7.5 uM after 48 hrs by propidium iodide staining-based flow cytometric analysis in presence of RNase A (reference value: 6.5%); type: functional
HCT-116 [14] = assay: Induction of cell cycle arrest in human HCT116 cells assessed as accumulation at G0/G1 phase at 7.5 uM after 24 hrs by propidium iodide staining-based flow cytometric analysis in presence of RNase A (reference value: 64.6%); type: functional
[15] = Upregulation of ATR expression in human HCT116 cells up to 24 hrs at 1 hr by Western blot analysis; type: functional, cell-based; conditions: HCT-116
HCT-116 [16] = assay: Induction of cell cycle arrest in human HCT116 cells assessed as accumulation at S phase at 30 uM after 48 hrs by propidium iodide staining-based flow cytometric analysis in presence of RNase A (reference value: 16.2%); type: functional
HCT-116 [17] = assay: Induction of apoptosis in human HCT116 cells assessed as decrease in Bcl-xL expression at 7.5 to 30 uM after 48 hrs by Western blot analysis; type: functional, cell-based
Outline: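 HCT116 cells exposed 48 h; Western blot of RIPA lysates (BCA quantification, SDS-PAGE, PVDF, overnight primary antibodies at 4 °C, HRP secondary, ECL).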

HCT-116 [18] = assay: (§2) Antiproliferative activity against human HCT116 cells after 24 to 72 hrs by SRB assay; type: functional, cell-based; outline: as §1
[19] = as §2; type: functional, cell-based; conditions: HCT-116; outline: as §1
CAKI-1 = assay: Antiproliferative activity against human CAKI-1 cells after 24 to 72 hrs by SRB assay; type: functional, cell-based; outline: as §1
HCT-116 [20] = assay: Induction of apoptosis in human HCT116 cells assessed as viable cells at 7.5 uM after 48 hrs by annexin V-FITC/propidium iodide staining-based flow cytometric analysis (reference value: 91.2%); type: functional; conditions: HCT-116, 48 h, read-out: Activity
Mus musculus [21] = assay: Toxicity in nude mouse at 5 to 10 mg/kg, ip administered 3 times per week measured on day 41; type: organism-based; conditions: in vivo
Outline: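 Nude mice implanted s.c. in the flank with 2 × 10^6 HCT116 cells. Once tumors reached about 120 mm3, mice were randomized, six per group, to vehicle or compound at 5 or 10 mg/kg ip (200 μL) three times weekly; irinotecan 10 mg/kg ip once weekly as reference. Body weight recorded twice weekly to assess toxicity; study ended day 41.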

A549 = assay: Antiproliferative activity against human A549 cells after 24 to 72 hrs by SRB assay; type: functional, cell-based; outline: as §1
HCT-116 [22] = assay: Induction of apoptosis in human HCT116 cells assessed as cleaved caspase 8 level at 30 uM up to 24 hrs by Western blot analysis in presence of NAC; type: functional, cell-based
HCT-116 [23] = assay: Induction of apoptosis in human HCT116 cells assessed as increase in Bim expression after 48 hrs by Western blot analysis; type: functional, cell-based
Outline: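 Cells treated for 48 h and lysed in RIPA buffer (pH 8.0). Total protein was measured by BCA, and equal protein was resolved on 8−13% SDS-PAGE and moved to PVDF. Membranes were blocked in 5% BSA/TBST and given primary antibody overnight at 4 °C, then an HRP secondary for 2 h at RT. Detection by enhanced chemiluminescence.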

O=C/C=C/c1ccc2c(c1)O[C@@H](CO)[C@H](c1ccc(O)c(O)c1)O2 [AMERICANIN A]
Activity [1]: Active
Activity (HCT-116 [2]): 38.9%
Activity (HCT-116 [3]): Active
Activity (HCT-116 [4]): 1.9%
Activity (Mus musculus [5]): Active
Activity (HCT-116 [6]): 4%
Activity (HCT-116 [7]): 8.2%
Activity (HCT-116 [8]): 13.5%
Activity (HCT-116 [9]): 27.5%
Activity (HCT-116 [10]): Active
IC50 (RKO): 24.4 µM
viability at 30 µM (HCT-116 [11]): 73.2%
Activity (HCT-116 [12]): 32.8%
Activity (HCT-116 [13]): 7.6%
Activity (HCT-116 [14]): 55.4%
Activity [15]: Dose-dependent effect
Activity (HCT-116 [16]): 8.4%
Activity (HCT-116 [17]): Active
Activity (HCT-116 [18]): Dose-dependent effect
IC50 [19]: 7.6 µM
IC50 (CAKI-1): 66.4 µM
viability at 7.5 µM (HCT-116 [20]): 84.6%
Activity (Mus musculus [21]): Non-toxic
IC50 (A549): 39.1 µM
Activity (HCT-116 [22]): inactive
Activity (HCT-116 [23]): Dose-dependent effect
